The values that follow come from ChEMBL document CHEMBL5329156, “Discovery and development of novel substituted monohydrazides as potent antifungal agents” (RSC Med Chem, 2023).

What all share (assay type): functional
The subject of assay [1] is Candida albicans. As to the kind of experiment: Antifungal activity against Candida albicans ATCC 10231 assessed as fungal growth inhibition by double dilution method. In short, it runs like this:
(§1)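 Broth microdilution after CLSI M27-A3/M38-A2 with minor changes. Single colony grown overnight in YPD at 35 °C, 200 rpm. Compound final range 0.06-31.3 µg/mL; incubated 48 h at 35 °C.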

Assay [2] deals with Candida albicans. Description: Antifungal activity against Candida albicans ATCC 64124 assessed as fungal growth inhibition by double dilution method. The method in brief:
(§2)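 Broth microdilution after CLSI M27-A3/M38-A2 with minor modifications. A single colony was grown overnight in YPD at 35 °C with shaking at 200 rpm. Cells were mixed 1:1 with compound (final 0.06-31.3 µg/mL, from DMSO stocks) and incubated 48 h at 35 °C.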

Assay [3] relates to Candida albicans. Description: Antifungal activity against itraconazole/fluconazole susceptible Candida albicans ATCC MYA-2876 assessed as fungal growth inhibition by double dilution method. The method in brief:
as §2

Assay [4] deals with Candida albicans. Description: Antifungal activity against itraconazole/fluconazole resistant Candida albicans ATCC 90819 assessed as fungal growth inhibition by double dilution method. In short, it runs like this:
as §2

Assay [5] has as its system Candida albicans. Description: Antifungal activity against itraconazole/fluconazole susceptible Candida albicans ATCC MYA-2310 assessed as fungal growth inhibition by double dilution method. In short, it runs like this:
as §2

Assay [6] deals with Candida albicans. As to the kind of experiment: Antifungal activity against itraconazole/fluconazole resistant Candida albicans ATCC MYA-1237 assessed as fungal growth inhibition by double dilution method. The method in brief:
as §2

The subject of assay [7] is Candida albicans. Description: Antifungal activity against itraconazole/fluconazole resistant Candida albicans ATCC MYA-1003 assessed as fungal growth inhibition by double dilution method. The method in brief: as §2
The subject of assay [8] is Nakaseomyces glabratus. Description: Antifungal activity against Candida glabrata ATCC 2001 assessed as fungal growth inhibition by double dilution method. The method in brief:
as §1

The next assay relates to Pichia kudriavzevii. Description: Antifungal activity against Pichia kudriavzevii ATCC 6258 assessed as fungal growth inhibition by double dilution method. In short, it runs like this:
as §1

The subject of assay [9] is Nakaseomyces glabratus. Description: Antifungal activity against Candida glabrata ATCC 22019 assessed as fungal growth inhibition by double dilution method. The method in brief: as §1
Assay [10] deals with [Candida] auris. As to the kind of experiment: Antifungal activity against Candida auris AR Bank # 0384 assessed as fungal growth inhibition by double dilution method. To be noted: Candidozyma auris. The method in brief: as §1
Assay [11] deals with [Candida] auris. As to the kind of experiment: Antifungal activity against Candida auris AR Bank # 0390 assessed as fungal growth inhibition by double dilution method. Conditions: Candidozyma auris. In short, it runs like this: as §1
The subject of the next assay is Cryptococcus neoformans. As to the kind of experiment: Antifungal activity against Cryptococcus neoformans ATCC MYA-895 assessed as fungal growth inhibition by double dilution method. The method in brief:
as §1

A further assay relates to Aspergillus terreus. Description: Antifungal activity against Aspergillus terreus ATCC MYA-3633 assessed as fungal growth inhibition by double dilution method.
Assay [12] has as its system Aspergillus fumigatus. Description: Antifungal activity against Aspergillus fumigatus NRRL 163 assessed as fungal growth inhibition by double dilution method.
The next assay deals with Aspergillus flavus. Description: Antifungal activity against Aspergillus flavus ATCC MYA-3631 assessed as fungal growth inhibition by double dilution method.
In the next assay the test system is Aspergillus nidulans. Description: Antifungal activity against Aspergillus nidulans ATCC 38163 assessed as fungal growth inhibition by double dilution method.
The test system of assay [13] is Aspergillus fumigatus. Description: Antifungal activity against Aspergillus fumigatus NRRL 5109 assessed as fungal growth inhibition by double dilution method.
Assay [14] concerns Aspergillus fumigatus. Description: Antifungal activity against Aspergillus fumigatus NRRL 6113 assessed as fungal growth inhibition by double dilution method.

Values after ≈ are worked out from the molar mass of the structure shown.

In general, MIC refers to the smallest concentration in the dilution series that meets the test's criterion for growth inhibition. As for `COc1ccc(NNC(=O)c2nc(F)ccc2F)cc1`, the MIC was 1.95 mg/L (≈ 6.98 µM) in the assay with Candida albicans [1]; 1.95 mg/L (≈ 6.98 µM) in the assay on Candida albicans [2]; 1.95 mg/L (≈ 6.98 µM) in the assay with Candida albicans [3]; 1.95 mg/L (≈ 6.98 µM) with Candida albicans [4]; 1.95 mg/L (≈ 6.98 µM) in the assay on Candida albicans [5]; 0.98 mg/L (≈ 3.51 µM) in the assay on Candida albicans [6]. For the same compound, the MIC was 0.98 mg/L (≈ 3.51 µM) in the assay with Candida albicans [7]; 7.8 mg/L (≈ 27.9 µM) in the assay with Nakaseomyces glabratus [8]; 0.98 mg/L (≈ 3.51 µM) in the assay with Pichia kudriavzevii; 7.8 mg/L (≈ 27.9 µM) with Nakaseomyces glabratus [9]; 3.9 mg/L (≈ 14 µM) in assay [Candida] auris [10]; 0.98 mg/L (≈ 3.51 µM) in assay [Candida] auris [11]. Moreover, the MIC in the assay with Cryptococcus neoformans is 0.98 mg/L (≈ 3.51 µM); in the assay with Aspergillus terreus, 31.3 mg/L (≈ 112 µM); in the assay with Aspergillus fumigatus [12] it was 31.3 mg/L (≈ 112 µM); with Aspergillus flavus, more than 31.3 mg/L; with Aspergillus nidulans it was 1.95 mg/L (≈ 6.98 µM); in the assay on Aspergillus fumigatus [13], 15.6 mg/L (≈ 55.9 µM). For the same compound, the MIC in the assay with Aspergillus fumigatus [14] is 31.3 mg/L (≈ 112 µM).

As for `O=C(NNc1ccc(F)cc1)c1ccc(F)cc1F`, the MIC with Candida albicans [1] stood at 0.49 mg/L (≈ 1.84 µM); with Candida albicans [2], 7.8 mg/L (≈ 29.3 µM); with Candida albicans [3], 7.8 mg/L (≈ 29.3 µM); in the assay on Candida albicans [4], 1.95 mg/L (≈ 7.32 µM); with Candida albicans [5], 3.9 mg/L (≈ 14.6 µM); in the assay on Candida albicans [6] it was 1.95 mg/L (≈ 7.32 µM). Further, the MIC came to 1.95 mg/L (≈ 7.32 µM) with Candida albicans [7]; 7.8 mg/L (≈ 29.3 µM) in the assay with Nakaseomyces glabratus [8]; 1.95 mg/L (≈ 7.32 µM) with Pichia kudriavzevii; 15.6 mg/L (≈ 58.6 µM) in the assay with Nakaseomyces glabratus [9]; 1.95 mg/L (≈ 7.32 µM) in assay [Candida] auris [10]; 1.95 mg/L (≈ 7.32 µM) in [Candida] auris [11]. Besides, the MIC with Cryptococcus neoformans is 0.49 mg/L (≈ 1.84 µM); in the assay with Aspergillus terreus, 3.9 mg/L (≈ 14.6 µM); with Aspergillus fumigatus [12], more than 31.3 mg/L; in the assay on Aspergillus flavus, more than 31.3 mg/L; in the assay on Aspergillus nidulans, 3.9 mg/L (≈ 14.6 µM); with Aspergillus fumigatus [13], more than 31.3 mg/L. Also, in the assay with Aspergillus fumigatus [14], the MIC was more than 31.3 mg/L.

Regarding `COc1cccc(NNC(=O)c2cccc(F)n2)c1`, the MIC in the assay with Candida albicans [1] is 0.98 mg/L (≈ 3.75 µM); in the assay with Candida albicans [2] it was 0.98 mg/L (≈ 3.75 µM); in the assay with Candida albicans [3] it was 0.49 mg/L (≈ 1.88 µM); in the assay on Candida albicans [4], 3.9 mg/L (≈ 14.9 µM); with Candida albicans [5] it was 1.95 mg/L (≈ 7.46 µM); in the assay on Candida albicans [6] it was 1.95 mg/L (≈ 7.46 µM). In addition, the MIC was found to be 0.98 mg/L (≈ 3.75 µM) in the assay with Candida albicans [7]; 15.6 mg/L (≈ 59.7 µM) with Nakaseomyces glabratus [8]; 0.24 mg/L (≈ 0.919 µM) in the assay with Pichia kudriavzevii; 3.9 mg/L (≈ 14.9 µM) in the assay with Nakaseomyces glabratus [9]; 1.95 mg/L (≈ 7.46 µM) in assay [Candida] auris [10]; 0.98 mg/L (≈ 3.75 µM) in assay [Candida] auris [11]. Besides, the MIC is 0.49 mg/L (≈ 1.88 µM) in the assay on Cryptococcus neoformans; 3.9 mg/L (≈ 14.9 µM) with Aspergillus terreus; 15.6 mg/L (≈ 59.7 µM) in the assay with Aspergillus fumigatus [12]; more than 31.3 mg/L with Aspergillus flavus; 1.95 mg/L (≈ 7.46 µM) in the assay on Aspergillus nidulans; 7.8 mg/L (≈ 29.9 µM) with Aspergillus fumigatus [13]. Also, in the assay with Aspergillus fumigatus [14], the MIC is more than 31.3 mg/L.

Consider `O=C(NNc1cccc(F)c1)c1nc(F)ccc1F`, for which the MIC with Candida albicans [1] is 0.98 mg/L (≈ 3.67 µM); in the assay on Candida albicans [2], 0.98 mg/L (≈ 3.67 µM); in the assay with Candida albicans [3] it was 1.95 mg/L (≈ 7.3 µM); with Candida albicans [4], 3.9 mg/L (≈ 14.6 µM); with Candida albicans [5], 1.95 mg/L (≈ 7.3 µM); in the assay on Candida albicans [6], 1.95 mg/L (≈ 7.3 µM). Further, the MIC is 0.98 mg/L (≈ 3.67 µM) with Candida albicans [7]; 15.6 mg/L (≈ 58.4 µM) in the assay on Nakaseomyces glabratus [8]; 0.49 mg/L (≈ 1.83 µM) with Pichia kudriavzevii; 7.8 mg/L (≈ 29.2 µM) in the assay with Nakaseomyces glabratus [9]; 1.95 mg/L (≈ 7.3 µM) in [Candida] auris [10]; 1.95 mg/L (≈ 7.3 µM) in assay [Candida] auris [11]. The MIC in the assay with Cryptococcus neoformans is not above 0.06 mg/L; in the assay with Aspergillus terreus, 3.9 mg/L (≈ 14.6 µM); with Aspergillus fumigatus [12], more than 31.3 mg/L; with Aspergillus flavus, more than 31.3 mg/L; with Aspergillus nidulans it was 1.95 mg/L (≈ 7.3 µM); in the assay on Aspergillus fumigatus [13], more than 31.3 mg/L. For the same compound, the MIC in the assay with Aspergillus fumigatus [14] is more than 31.3 mg/L.

For the compound `O=C(NNc1ccc(F)cc1)c1nc(F)ccc1F`, the MIC in the assay with Candida albicans [1] is 0.24 mg/L (≈ 0.898 µM); with Candida albicans [2] it was 0.98 mg/L (≈ 3.67 µM); with Candida albicans [3] it was 0.98 mg/L (≈ 3.67 µM); with Candida albicans [4], 0.98 mg/L (≈ 3.67 µM); in the assay on Candida albicans [5], 0.98 mg/L (≈ 3.67 µM); in the assay on Candida albicans [6], 0.98 mg/L (≈ 3.67 µM). Besides, the MIC amounted to 0.49 mg/L (≈ 1.83 µM) in the assay on Candida albicans [7]; 15.6 mg/L (≈ 58.4 µM) in the assay with Nakaseomyces glabratus [8]; 0.24 mg/L (≈ 0.898 µM) in the assay with Pichia kudriavzevii; 7.8 mg/L (≈ 29.2 µM) in the assay on Nakaseomyces glabratus [9]; 1.95 mg/L (≈ 7.3 µM) in [Candida] auris [10]; 0.98 mg/L (≈ 3.67 µM) in assay [Candida] auris [11]. In addition, the MIC in the assay with Cryptococcus neoformans worked out at 0.49 mg/L (≈ 1.83 µM); with Aspergillus terreus, 1.95 mg/L (≈ 7.3 µM); with Aspergillus fumigatus [12], 31.3 mg/L (≈ 117 µM); in the assay on Aspergillus flavus it was 7.8 mg/L (≈ 29.2 µM); with Aspergillus nidulans, 0.49 mg/L (≈ 1.83 µM); in the assay on Aspergillus fumigatus [13] it was 15.6 mg/L (≈ 58.4 µM). In addition, the MIC in the assay with Aspergillus fumigatus [14] was more than 31.3 mg/L.

With `COc1ccc(NNC(=O)c2ncc(F)cc2F)cc1`, the MIC is 1.95 mg/L (≈ 6.98 µM) in the assay with Candida albicans [1]; 1.95 mg/L (≈ 6.98 µM) with Candida albicans [2]; 1.95 mg/L (≈ 6.98 µM) in the assay with Candida albicans [3]; 1.95 mg/L (≈ 6.98 µM) in the assay with Candida albicans [4]; 1.95 mg/L (≈ 6.98 µM) with Candida albicans [5]; 0.98 mg/L (≈ 3.51 µM) in the assay on Candida albicans [6]. Moreover, the MIC in the assay with Candida albicans [7] is 0.98 mg/L (≈ 3.51 µM); in the assay with Nakaseomyces glabratus [8] it was 7.8 mg/L (≈ 27.9 µM); in the assay on Pichia kudriavzevii, 0.98 mg/L (≈ 3.51 µM); with Nakaseomyces glabratus [9] it was 7.8 mg/L (≈ 27.9 µM); in assay [Candida] auris [10], 3.9 mg/L (≈ 14 µM); in assay [Candida] auris [11] it was 0.98 mg/L (≈ 3.51 µM). Moreover, the MIC with Cryptococcus neoformans was 1.95 mg/L (≈ 6.98 µM); with Aspergillus terreus, 31.3 mg/L (≈ 112 µM); in the assay on Aspergillus fumigatus [12], 31.3 mg/L (≈ 112 µM); with Aspergillus flavus, more than 31.3 mg/L; in the assay with Aspergillus nidulans, 1.95 mg/L (≈ 6.98 µM); in the assay on Aspergillus fumigatus [13], 31.3 mg/L (≈ 112 µM). For the same compound, the MIC in the assay with Aspergillus fumigatus [14] worked out at 31.3 mg/L (≈ 112 µM).
